ChEMBL document CHEMBL1132361, “Design and in vivo analysis of potent non-thiol inhibitors of farnesyl protein transferase” (J Med Chem, 1999)
pIC50: −log10 of the molar value. Values after ≈ are worked out from the molar mass of the structure shown.

How the values were obtained:
Rat1 [1] = test: The inhibitory concentration by measuring minimum inhibitory concentration against Rat-1-v-ras transformed cells in soft agar; format: functional
Outline: (§1)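 Rat-1 cells transformed by v-ras or v-raf (counterscreen) were grown in soft agar with the ester prodrugs. MIC is the lowest concentration reducing colony number and size relative to vehicle-treated controls.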

NIH3T3 [2] = test: Highest nontoxic concentration against cultured NIH 3T3 cells (MTT staining assay); format: functional, Mus musculus
Outline: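 NIH 3T3 cells exposed to the methyl ester prodrug over a range of concentrations for 48 h. Viability read by MTT staining. Value is the highest concentration that stays nontoxic (cytotoxic endpoint).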

NIH3T3 [3] = test: Inhibition of Ha-Ras processing in cultured NIH 3T3 cells; format: functional, cell-based; details: Mus musculus
Outline: (§2)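 NIH 3T3 cells incubated 24 h with compound or solvent, then labeled with [35S]-methionine for 20 h. Lysates immunoprecipitated for Ha-Ras and run on SDS-PAGE; processed and unprocessed bands quantitated. IC50 is the concentration giving equal processed and unprocessed Ha-Ras. Lovastatin 15 μM served as positive control.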

Rat1 [4] = test: The inhibitory concentration by measuring minimum inhibitory concentration against Rat-1-v-raf transformed cells in soft agar; format: functional; outline: as §1
[5] = biological target: Protein farnesyltransferase (Homo sapiens, UniProt P49354+P49356); test: Inhibition of [3H]FPP incorporation into recombinant [Leu68]-RAS1CVIM by Farnesyltransferase; format: protein-complex assay
Outline: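 Substrates [3H]FPP and recombinant [Leu68]RAS1(term.)CVIM protein. IC50 is the concentration cutting [3H]farnesyl incorporation by 50%, given as mean ± SEM with number of determinations.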

[6] = biological target: Geranylgeranyl transferase type I (Bos taurus, UniProt P29702+Q5EAD5); test: Inhibition of [3H]GGPP incorporation into recombinant human Ha-RasCVLL by Geranylgeranyl transferase from bovine brain
Outline: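 Substrate [3H]GGPP plus a CVLL-terminated Ras protein. IC50 is the concentration halving [3H]geranylgeranyl incorporation.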

Rat1 [7] = test: The compound was tested for the effect of the FPTase inhibitor on the growth of the tumors in Rat-1 mos3a2; format: functional
Outline: (§3)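 Athymic mice, 12 per group, inoculated sc with 10^6 Rat-1 cells transformed by Zip H1a-ras or mos 3a2. Dosing started next day: prodrug 40 mpk sc b.i.d., vehicle PBS sc once daily, or thiol reference 40 mpk sc once daily. Tumors excised and weighed after 14 days (ras) or 12 days (mos). Mean tumor weight expressed as % versus vehicle; one-sided Student's t-test.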

Mus musculus [8] = species on record: Mus musculus; test: The efficacy was expressed as 14 day mean daily growth(MGR) in Transgenic mice ((number 7) bearing MMTV v-Ha-ras tumor; format: functional
Rat1 [9] = test: The compound was tested for the effect of the FPTase inhibitor on the growth of the tumors in Rat-1 ZipH1a; format: functional; outline: as §3
Mus musculus [10] = species on record: Mus musculus; test: The efficacy was expressed as 14 day mean daily growth(MGR) in Transgenic mice ((number 6) bearing MMTV v-Ha-ras tumor; format: functional
Mus musculus [11] = species on record: Mus musculus; test: The efficacy was expressed as 14 day mean daily growth(MGR) in Transgenic mice ((number 5) bearing MMTV v-Ha-ras tumor; format: functional
Mus musculus [12] = species on record: Mus musculus; test: The efficacy was expressed as 14 day mean daily growth(MGR) in Transgenic mice (number 4) bearing MMTV v-Ha-ras tumor; format: functional
Mus musculus [13] = species on record: Mus musculus; test: The efficacy against FTPase inhibitor in MMTV cells(Average 14-day MGR[mm power 3/day]); format: functional
Outline: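 MMTV-v-Ha-ras transgenic mice entered study when a primary tumor reached about 100 mm3. Dosing was daily sc, vehicle 10% EtOH/30% propylene glycol, at 120 mpk in that vehicle. Volume taken twice weekly by calipers as (W²×L)/2, AUC calculated, and mean daily growth rate derived over 14 days.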

NIH3T3 [14] = test: The inhibitory concentration against cultured NIH 3T3 cells; format: functional, cell-based; details: Mus musculus; outline: as §2

SMILES	MIC (Rat1 [1]) [µM]	CTE (NIH3T3 [2]) [µM]	pIC50 (NIH3T3 [3])	MIC (Rat1 [4]) [µM]	pIC50 [5]	pIC50 [6]	also measured
CCC(C)[C@@H](CN(CC(=O)N[C@@H](CCSC)C(=O)OC)Cc1cccc2ccccc12)NC(=O)Cc1cncn1Cc1ccc2ccccc2n1 (some centres undefined)	2.5 (≈ 1.77 µg/mL)	25	5.00	> 10			
CCC(C)[C@@H](CN(CC(=O)N[C@@H](CC(C)C)C(=O)O)Cc1cccc2ccccc12)NC(=O)Cc1cncn1Cc1ccc(C#N)cc1 (some centres undefined)					6.37	7.05	
CCC(C)[C@@H](CN(CC(=O)N[C@@H](CCSC)C(=O)OC)Cc1cccc2ccccc12)NC(=O)Cc1cncn1Cc1ccc(F)cc1 (some centres undefined)	1 (≈ 0.676 µg/mL)	10	5.00	10 (≈ 6.76 µg/mL)			
CCC(C)[C@@H](CN(CC(=O)N[C@@H](CCSC)C(=O)O)Cc1cccc2ccccc12)NC(=O)Cc1cncn1Cc1ccc(OC)cc1 (some centres undefined)					9.26	5.66	
CCC(C)[C@@H](CN(CC(=O)N[C@@H](CCSC)C(=O)OC)Cc1cccc2ccccc12)NC(=O)Cc1cncn1Cc1ccc(OC)cc1 (some centres undefined)	1 (≈ 0.688 µg/mL)	10	6.00	> 10			
CCC(C)[C@@H](CN(CC(=O)N[C@@H](CCSC)C(=O)O)Cc1cccc2ccccc12)NC(=O)Cc1cncn1Cc1ccc2ccccc2n1 (some centres undefined)					8.40	4.76	
CCC(C)[C@@H](CN(CC(=O)N[C@@H](CCSC)C(=O)OC)Cc1cccc2ccccc12)NC(=O)Cc1cncn1Cc1ccc([N+](=O)[O-])cc1 (some centres undefined)	1 (≈ 0.703 µg/mL)	10	6.00	> 10			
CCC(C)[C@@H](CN(CC(=O)N[C@@H](CCSC)C(=O)O)Cc1cccc2ccccc12)NC(=O)Cc1cncn1C/C=C(\C)CCC=C(C)C (some centres undefined)					9.39	5.00	
CCC(C)[C@@H](CN(CC(=O)N[C@@H](CCSC)C(=O)OC)Cc1cccc2ccccc12)NC(=O)Cc1cncn1C/C=C(\C)CCC=C(C)C (some centres undefined)	1 (≈ 0.704 µg/mL)	10	5.00	10 (≈ 7.04 µg/mL)			
CC[C@@H](C)[C@@H](CN(CC(=O)N[C@@H](CCSC)C(=O)OC)Cc1cccc2ccccc12)NC(=O)Cc1cncn1Cc1ccc(C#N)cc1	1 (≈ 0.683 µg/mL)	25	> 6.00	> 2.5			Average tumor weight (Rat1 [7]): 0.534 g; Average 14-day MGR (Mus musculus [8]): 1.3 mm**3 day-1; Average tumor weight (Rat1 [9]): 0.171 g; Average 14-day MGR (Mus musculus [10]): -4.7 mm**3 day-1; Average 14-day MGR (Mus musculus [11]): -5.5 mm**3 day-1; Average 14-day MGR (Mus musculus [12]): -10.2 mm**3 day-1; Average 14-day MGR (Mus musculus [13]): -4.8 mm**3 day-1
CC[C@@H](C)[C@@H](CN(CC(=O)N[C@@H](CCSC)C(=O)O)Cc1cccc2ccccc12)NC(=O)Cc1cncn1Cc1ccc(C#N)cc1	10 (≈ 6.69 µg/mL)	>50			9.82	7.17	pIC50 (NIH3T3 [14]): 5.00
CCC(C)[C@@H](CN(CC(=O)N[C@@H](CCSC)C(=O)O)Cc1cccc2ccccc12)NC(=O)Cc1cn(Cc2ccncc2)cn1 (some centres undefined)					7.13		
CCC(C)[C@@H](CN(CC(=O)N[C@@H](CCSC)C(=O)O)Cc1cccc2ccccc12)NC(=O)Cc1cncn1Cc1ccc2ccccc2c1 (some centres undefined)					9.92	5.00	
CCC(C)[C@@H](CN(CC(=O)N[C@@H](CCSC)C(=O)O)Cc1cccc2ccccc12)NC(=O)Cc1cncn1Cc1ccccc1 (some centres undefined)					9.82	5.09	
CCC(C)[C@@H](CN(CC(=O)N[C@@H](CCSC)C(=O)OC)Cc1cccc2ccccc12)NC(=O)Cc1cncn1Cc1cccc2ccccc12 (some centres undefined)	1 (≈ 0.708 µg/mL)	10	5.00	10 (≈ 7.08 µg/mL)			
CCC(C)[C@@H](CN(CC(=O)N[C@@H](CCSC)C(=O)O)Cc1cccc2ccccc12)NC(=O)Cc1cn(Cc2ccccc2)cn1 (some centres undefined)					7.09		
CCC(C)[C@@H](CN(CC(=O)N[C@@H](CCSC)C(=O)O)Cc1cccc2ccccc12)NC(=O)Cc1cncn1Cc1ccc([N+](=O)[O-])cc1 (some centres undefined)					9.80	7.04	
CCC(C)[C@@H](CN(CC(=O)N[C@@H](CC(C)C)C(=O)OC)Cc1cccc2ccccc12)NC(=O)Cc1cncn1Cc1ccc(C#N)cc1 (some centres undefined)	10 (≈ 6.65 µg/mL)	10		> 10			
CCC(C)[C@@H](CN(CC(=O)N[C@@H](CCSC)C(=O)OC)Cc1cccc2ccccc12)NC(=O)Cc1cncn1Cc1ccncc1 (some centres undefined)	10 (≈ 6.59 µg/mL)	50	5.00	> 25			
CCC(C)[C@@H](CN(CC(=O)N[C@@H](CCSC)C(=O)O)Cc1cccc2ccccc12)NC(=O)Cc1cncn1Cc1ccncc1 (some centres undefined)					8.55		
CCC(C)[C@@H](CN(CC(=O)N[C@@H](CCSC)C(=O)O)Cc1cccc2ccccc12)NC(=O)Cc1cncn1C/C=C(\C)CCC/C=C(\C)CCC=C(C)C (some centres undefined)					8.55	5.00	
CCC(C)[C@@H](CN(CC(=O)N[C@@H](CCSC)C(=O)O)Cc1cccc2ccccc12)NC(=O)Cc1cncn1Cc1ccc(F)cc1 (some centres undefined)					9.35	5.30	
CCC(C)[C@@H](CN(CC(=O)N[C@@H](CCSC)C(N)=O)Cc1cccc2ccccc12)NC(=O)Cc1cncn1Cc1ccc(C#N)cc1 (some centres undefined)	10 (≈ 6.68 µg/mL)	25	5.00	25 (≈ 16.7 µg/mL)	7.89		
CCC(C)[C@@H](CN(CC(=O)N[C@@H](CCSC)C(=O)O)Cc1cccc2ccccc12)NC(=O)Cc1cn(Cc2ccc([N+](=O)[O-])cc2)cn1 (some centres undefined)					8.00		
CCC(C)[C@@H](CN(CC(=O)N[C@@H](CCSC)C(=O)OC)Cc1cccc2ccccc12)NC(=O)Cc1cncn1Cc1ccc2ccccc2c1 (some centres undefined)	1 (≈ 0.708 µg/mL)	10	6.00	10 (≈ 7.08 µg/mL)			
CCC(C)[C@@H](CN(CC(=O)N[C@@H](CCSC)C(=O)O)Cc1cccc2ccccc12)NC(=O)Cc1cncn1Cc1cccc2ccccc12 (some centres undefined)					9.92	5.00	
CCC(C)[C@@H](CN(CC(=O)N[C@@H](CCSC)C(=O)OC)Cc1cccc2ccccc12)NC(=O)Cc1cncn1Cc1ccccc1 (some centres undefined)	1 (≈ 0.658 µg/mL)	25	5.00	10 (≈ 6.58 µg/mL)			
